Shown are actives, neighbours in structure and some others; about 4.4% of the full set was active somewhere.
Tb MetRS inh – Trypanosoma brucei MetRS inhibition; purified T. brucei MetRS, ATP depletion, Kinase-Glo luminescence; inhibition, % at 11.9 µM; 360,000 tested, 0.4% active; AID 624268;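 active = inhibition above a per-plate cutoff of the control wells' mean inhibition plus 3 SD, cut at about 5.5% in these data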
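Material – parasite MetRS enzyme · Medium – HEPES-MgCl2-KCl buffer plus DTT, spermine, BSA, pyrophosphatase · Reagent – ATP, methionine and E. coli bulk tRNA substrates · Times – 15 min enzyme-compound preincubation, 2 h reaction, 10 min detection, 25 °C · Measured by – luminescence of leftover ATP · Evaluation – percent inhibition relative to median high and low control wells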
AHR act – human AHR activation; P35869; AHR-responsive luciferase reporter cells, luminescence; activation, % at 5 µM; 320,000 tested, 2.5% active; in the data active = activation above about 47%
AI-2 QS mod – modulators of Vibrio harveyi AI-2 quorum sensing system; Vibrio harveyi JMH597 AI-2 luminescence/OD600 ratio, 9 h; active compounds read low; strain lacks LuxN and CqsS sensors; 0 = neutral-control median; activity change, % at 7.5 µM; 300,000 tested, 0.4% active; AID 2094; in the data active = activity change below about -75%, passing the limit was not always enough;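 also: luminescence divided by OD600 gain over 9 h not by final OD600 alone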
MsrA inh – inhibitors of bovine MsrA | 360,000 tested, 0.75% active | inhibition, % at 15.5 µM | purified bovine MsrA, absorbance read-out; in the data active = inhibition above about 4.5%
HTR2A ag – mouse HTR2A agonism via beta-arrestin recruitment; 360,000 tested, 0.66% active; activation, % at 7.6 µM; CHO-K1 mHTR2A beta-arrestin complementation, luminescence; percent of 30 µM serotonin response; P35363;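 active = activation above a run cutoff, the mean activation of all tested compounds plus 3 SD, cut at about 14% in these data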
MsrA act – activators of bovine methionine sulfoxide reductase A; purified bovine MsrA, absorbance read-out; activation, % at 10.6 µM; 360,000 tested, 0.3% active; in the data active = activation above about 7.5%
OPRM1 ag – OPRM1 agonism in mouse HTR2A counterscreen; shares compounds with HTR2A ag; U2OS OPRM1 beta-arrestin PathHunter, luminescence; DMSO 0%, DAMGO 9.3 µM 100%; activation, % at 9.3 µM; 2,300 tested, 5.3% active; AID 624380;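 active = mean activation above the mean of DMSO-only wells plus 3 SD, cut at about 0.5% in these data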
Target sequence (P35372 whole entry, looked up): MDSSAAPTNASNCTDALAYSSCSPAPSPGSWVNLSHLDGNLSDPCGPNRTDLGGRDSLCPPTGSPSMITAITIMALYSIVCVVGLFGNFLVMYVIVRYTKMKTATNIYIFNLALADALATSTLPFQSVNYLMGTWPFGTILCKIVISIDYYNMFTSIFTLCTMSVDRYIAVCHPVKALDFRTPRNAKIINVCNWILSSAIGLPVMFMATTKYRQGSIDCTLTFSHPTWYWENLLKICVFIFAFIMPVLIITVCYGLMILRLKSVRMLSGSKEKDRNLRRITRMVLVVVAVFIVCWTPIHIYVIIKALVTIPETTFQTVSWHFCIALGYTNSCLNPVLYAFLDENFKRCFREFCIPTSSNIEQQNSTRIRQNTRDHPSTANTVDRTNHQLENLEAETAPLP
m5-HT2A ag conf – mouse HTR2A agonism confirmed; shares compounds with HTR2A ag; CHO-K1 PathHunter beta-arrestin recruitment, luminescence; DMSO 0%, 30 µM serotonin 100%; activation, % at 7.6 µM; 2,300 tested, 19% active;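 active = mean activation across triplicates above the hit threshold derived in the original primary screen, cut at about 15% in these data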
Numbers stand for hits; . = inactive; / = no result given.

SMILES	Tb MetRS inh	AHR act	AI-2 QS mod	MsrA inh	HTR2A ag	MsrA act	OPRM1 ag	m5-HT2A ag conf
CNCCc1c[nH]c2ccc(O)cc12	.	.	.	.	58.9	.	.	140.6
FC(F)(F)c1cccc(NC2=NCCCS2)c1	.	.	.	.	.	.	/	/
CCCNC(=O)N1[C@H]2CC[C@@H]1C(C(=O)OC)=C(c1ccc(-c3ccccc3)c(F)c1)C2	.	.	/	.	.	.	/	/
COC(=O)C1=C(c2ccc(OCc3ccccc3)cc2)C[C@@H]2CC[C@H]1N2C(=O)NCc1ccccc1C(F)(F)F	.	/	/	.	.	.	/	/
CCCN(CCC)C(=O)Cc1c(-c2ccc(Cl)cc2)nc2c(Cl)cc(Cl)cn12	.	.	/	.	15	.	.	.
O=[N+]([O-])c1ccc(N2CCCCC2)c2ncccc12	.	.	.	.	.	.	/	/
CCCN(CCC)[C@@H]1CCc2cccc(O)c2C1	.	.	.	.	58.2	.	0.8	125.6
O=c1cccc2n1C[C@@H]1C[C@@H]2CN(CC(O)c2ccc([N+](=O)[O-])cc2)C1 (some centres undefined)	.	/	.	.	.	.	/	/
COc1cc(C[C@@H](C)N)c(OC)cc1I	.	.	.	.	60.8	.	.	26.3
COc1cc(CCN)c(OC)cc1C	/	/	/	.	/	/	/	/
Cc1cccc(CNCCc2c[nH]c3ccccc23)c1	.	.	.	.	33.4	.	.	15.1
OC(CNCCc1c[nH]c2ccccc12)C(F)(F)F (centres undefined)	.	.	.	.	.	.	/	/
COc1ccccc1CNCCc1cccc(Cl)c1	.	/	/	.	43.1	.	.	20.6
COc1ccc(-c2nn(CCC#N)cc2C(=O)NCc2ccccc2)cc1[N+](=O)[O-]	.	/	.	.	.	.	/	/
O=c1[nH]c2ccccc2n1C1CCN(C(c2cccs2)c2nnnn2-c2ccc3c(c2)OCCO3)CC1 (centres undefined)	.	/	/	.	14.5	.	/	17.1
NCC(O)c1cc(O)c(O)cc1F (centres undefined)	.	.	/	.	56	.	.	149
CCCN1CCc2cc(O)cc3c2[C@H]1Cc1ccc(O)c(O)c1-3	.	.	.	.	48.5	.	.	171.0
O=[N+]([O-])c1ccccc1CNCCc1c[nH]c2ccccc12	.	.	.	.	.	.	/	/
O=P(Oc1ccccc1)(Oc1ccccc1)N1CCOCC1	.	/	/	.	.	.	/	/
CN1CCc2cc(O)cc3c2[C@H]1Cc1ccc(O)c(O)c1-3	.	.	.	.	56.5	.	.	151.6
COc1cc(OC)c(OC)cc1CNCCc1cccc(F)c1	.	.	.	.	.	.	/	/
O=[N+]([O-])c1ccc(N2CCCNCC2)c2ncccc12	.	.	.	.	37.6	.	.	21.7
C[C@@H]1NCCc2cc(O)c(O)cc21	.	.	/	.	.	.	/	/
COc1ccc(CCNCc2ccccc2F)cc1OC	.	.	.	.	17.5	.	.	.
COC(=O)C1=C(c2ccc(F)cc2F)C[C@@H]2CC[C@H]1N2C(=O)NCCOc1ccccc1	.	.	/	.	.	.	/	/
SMILES	Tb MetRS inh	AHR act	AI-2 QS mod	MsrA inh	HTR2A ag	MsrA act	OPRM1 ag	m5-HT2A ag conf
O=c1[nH]c2ccccc2n1C1CCN(C(c2ccccc2)c2nnnn2-c2ccc3c(c2)OCCO3)CC1 (centres undefined)	.	/	/	.	.	.	/	/
O=P(C(Cl)Cl)(N1CCOCC1)N1CCOCC1	.	.	.	.	.	.	/	/
CNCCc1c[nH]c2ccccc12	.	.	.	/	32.1	.	.	15.9
FC(F)(F)Oc1ccc(NC2=NCCCS2)cc1	.	.	.	.	14.6	.	.	.
c1ccc2nc(N3CCNCC3)ccc2c1	.	.	/	.	51	.	.	38
COc1ccccc1CNCCc1ccc(F)cc1	.	.	.	.	31.6	.	.	.
Fc1cccc(CNCCc2c[nH]c3ccccc23)c1	.	.	.	.	35.1	.	.	38.8
